Results published in ChEMBL document CHEMBL1133720, “Structural studies on bioactive compounds. 32. Oxidation of tyrphostin protein tyrosine kinase inhibitors with hypervalent iodine reagents” (J Med Chem, 2000).
pIC50: −log10 of the molar value. Each block holds one molecule with its values, some of them ahead of it.

Legend:
Cell line = assay: Inhibition of proliferation in NCI panel of 60 human cell lines (Range is 20-80 uM); assay type: functional
[1] = target: Receptor tyrosine-protein kinase erbB-2; assay: Inhibition of c-erbB2 receptor
MDA-MB-231 = assay: Inhibition of MDA-231 human breast tumor cell proliferation; assay type: functional, cell-based
How it was run: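 MTT assay, 7-day continuous drug exposure. Cells seeded at 250-300 cells/well in RPMI 1640 with 10% FCS and penicillin/streptomycin, attached over 24 h drug-free at 37 °C/5% CO2. Drug range 1 nM-100 µM from DMSO stocks, final DMSO <0.25%. MTT 400 µg/mL final for 4 h, formazan dissolved in DMSO-glycine, absorbance 550 nm. IC50 is the mean of at least three experiments.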

MDA-MB-468 = assay: Inhibition of MDA-468 human breast tumor cell proliferation; assay type: functional, cell-based
How it was run: (§1)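 Seven-day MTT assay at 250-300 cells/well in RPMI 1640 with 10% FCS. After a 24-h drug-free attachment at 37 °C/5% CO₂, drug was added at 1 nM-100 µM (final DMSO <0.25%). MTT was added at a final 400 µg/mL for 4 h, formazan was dissolved in DMSO-glycine (4:1) and absorbance read at 550 nm. IC50 is the mean of at least three experiments.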

MCF7 [2] = assay: Inhibition of MCF-7/adr human breast tumor cell proliferation; assay type: functional, cell-based; how it was run: as §1
MCF7 [3] = assay: (§2) Inhibition of MCF-7 human breast tumor cell proliferation; assay type: functional, cell-based; how it was run: as §1
SK-BR-3 = assay: Inhibition of SBBr3 human breast tumor cell proliferation; assay type: functional, cell-based; how it was run: as §1
ZR-75-1 = assay: Inhibition of ZR-75-1 human breast tumor cell proliferation; assay type: functional, cell-based; how it was run: as §1
MCF7 [4] = assay: as §2; assay type: functional, cell-based; how it was run: as §1; remark: listed apart in the source
T47D = assay: Inhibition of T47D human breast tumor cell proliferation; assay type: functional, cell-based; how it was run: as §1
MCF7 [5] = assay: Inhibition of TGF-alpha stimulated MCF-7 human breast tumor cell proliferation; assay type: functional, cell-based
How it was run: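 MCF-7 cells, 5 × 10³/well, were plated in phenol red-free RPMI 1640 with 5% charcoal-stripped FCS and allowed to attach overnight. Growth factor (IGF-I, IGF-II or TGF-α, as the line names) was then added together with drug. Cells grew a further 7 days, and viable cells were counted by MTT. IC50 is the mean of at least three experiments.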

Compound: N#CC(C#N)=Cc1ccc(Oc2ccccc2)c(I)c1
GI50 (Cell line): 80 µM

Compound: COC(=O)/C(C#N)=C/c1ccc(Oc2ccccc2)c(I)c1
GI50 (Cell line): 80 µM

Compound: N#C/C(=C\c1ccc(Oc2ccccc2)c(I)c1)C(N)=O
GI50 (Cell line): 80 µM

pIC50 [1]: 6.46
Compound: COc1cc(/C=C(\C#N)C(N)=O)cc(Sc2nc3ccccc3s2)c1O

Compound: N#C/C(=C\c1ccc(Oc2ccccc2)c(I)c1)C(=O)NCCCc1ccccc1
GI50 (Cell line): 80 µM

Compound: COc1cc(C=C(C#N)C#N)cc(-c2cc(C=C(C#N)C#N)cc(OC)c2O)c1O
GI50 (Cell line): 80 µM

Compound: COc1cc(C(C)=O)cc(-c2cc(C(C)=O)cc(OC)c2O)c1O
GI50 (Cell line): 80 µM

Compound: COc1cc(/C=C(\C#N)C(N)=O)cc(-c2cc(/C=C(\C#N)C(N)=O)cc(OC)c2O)c1O
GI50 (Cell line): 80 µM

pIC50 (MDA-MB-231): 4.29
pIC50 (MDA-MB-468): 7.22
pIC50 (MCF7 [2]): 4.28
pIC50 (MCF7 [3]): 6.15
pIC50 (SK-BR-3): 6.30
pIC50 (MCF7 [4]): 5.57
pIC50 (T47D): 5.22
pIC50 (MCF7 [5]): 5.64
Compound: COc1cc(/C=C(\C#N)c2ccccn2)ccc1O
pIC50 (ZR-75-1): 5.59

Compound: COc1cc(C=O)cc(-c2cc(C=O)cc(OC)c2O)c1O
GI50 (Cell line): 80 µM

Compound: COC(=O)/C(C#N)=C/c1cc(OC)c(O)c(-c2cc(/C=C(\C#N)C(=O)OC)cc(OC)c2O)c1
GI50 (Cell line): 80 µM

Compound: COC(=O)c1cc(OC)c(O)c(-c2cc(C(=O)OC)cc(OC)c2O)c1
GI50 (Cell line): 80 µM

pIC50 (MDA-MB-231): 4.40
pIC50 (MDA-MB-468): 6.52
pIC50 (MCF7 [2]): 4.60
pIC50 (MCF7 [3]): 4.70
pIC50 (SK-BR-3): 5.19
pIC50 (MCF7 [4]): 4.38
pIC50 (T47D): 4.31
pIC50 (MCF7 [5]): 4.39
Compound: N#C/C(=C\c1ccc(Oc2ccccc2)c(I)c1)c1ccccn1
pIC50 (ZR-75-1): 4.61

Compound: COc1cc(/C=C(\C#N)c2ccccn2)cc(-c2cc(/C=C(\C#N)c3ccccn3)cc(OC)c2O)c1O
GI50 (Cell line): 80 µM

Compound: CCOc1cc(C=C(C#N)C#N)cc(-c2cc(C=C(C#N)C#N)cc(OCC)c2O)c1O
GI50 (Cell line): 80 µM

pIC50 (MDA-MB-231): 4.39
pIC50 (MDA-MB-468): 6.35
pIC50 (MCF7 [2]): 4.29
pIC50 (MCF7 [3]): 4.82
pIC50 (SK-BR-3): 5.11
pIC50 (MCF7 [4]): 4.13
pIC50 (T47D): 4.44
pIC50 (MCF7 [5]): 4.17
Compound: N#C/C(=C\c1ccc(O)cc1)c1ccccn1
pIC50 (ZR-75-1): 4.31

Compound: COC1=C2C[C@@H](C)C[C@H](OC)[C@H](O)[C@@H](C)/C=C(\C)[C@H](OC(N)=O)[C@@H](OC)/C=C\C=C(/C)C(=O)NC(=CC1=O)C2=O [GELDANAMYCIN]
GI50 (Cell line): 0.327 µM
